# From ChEMBL document CHEMBL1129958, “Synthesis and antiviral activity of certain 5'-modified analogs of 2,5,6-trichloro-1-(beta-D-ribofuranosyl)benzimidazole” (J Med Chem, 1997)
# Tested on: Human betaherpesvirus 5
# Assay: In vitro antiviral activity against HCMV (Towne strain) in HFF (human fibroblast) cells.
# Format: functional, organism-based
# Settings: Human betaherpesvirus 5, HFF
# In short: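 HFF monolayers in 24-well dishes infected with about 100 PFU HCMV/cm2 of cell sheet. After adsorption, compound in growth medium added to duplicate wells at four to eight concentrations. Incubated 7 days at 37 °C, fixed and stained with crystal violet, microscopic plaques counted. Percent plaque reduction against no-drug wells regressed on log concentration to give IC50.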
row,Structure (SMILES),IC50 [µM]
1,CC(=O)OC1C(CCl)OC(n2c(Cl)nc3cc(Cl)c(Cl)cc32)C1OC(C)=O (configuration not stated),1.4
2,OC[C@H]1O[C@@H](n2c(Cl)nc3cc(Cl)c(Cl)cc32)[C@H](O)[C@@H]1O,2.8
3,O[C@@H]1[C@@H](CF)OC(n2c(Cl)nc3cc(Cl)c(Cl)cc32)[C@@H]1O (some centres not stated),0.5
4,[N-]=[N+]=NC[C@H]1OC(n2c(Cl)nc3cc(Cl)c(Cl)cc32)[C@H](O)[C@@H]1O (some centres not stated),1.5
5,CCOC[C@H]1OC(n2c(Cl)nc3cc(Cl)c(Cl)cc32)[C@H](O)[C@@H]1O (some centres not stated),4.6

# Tested on: Human betaherpesvirus 5
# Assay: Antiviral activity was determined against Towne strain of HCMV by Plaque and yield reduction test
# Format: functional
# Settings: not given
row,Structure (SMILES),IC90 [µM]
1,[N-]=[N+]=NC[C@H]1OC(n2c(Cl)nc3cc(Cl)c(Cl)cc32)[C@H](O)[C@@H]1O (some centres not stated),0.6

# Tested on: Human betaherpesvirus 5
# Assay: In vitro reduction in yield of Towne strain of HCMV in HFF (human fibroblast) cells.
# Format: functional
# Settings: Human betaherpesvirus 5, HFF
# In short: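 HFF in 96-well plates infected with HCMV Towne at MOI 0.5-1 PFU/cell. After adsorption, compound given in duplicate, serially diluted 1:3 from 100 to 0.14 µM. After 7 days at 37 °C, one freeze-thaw cycle, then progeny titred by 1:3 serial dilution on fresh HFF monolayers with plaque counts. IC90 taken from regression of percent inhibition against log concentration.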
row,Structure (SMILES),IC90 [µM]
1,CC(=O)OC1C(CCl)OC(n2c(Cl)nc3cc(Cl)c(Cl)cc32)C1OC(C)=O (configuration not stated),0.31
2,OC[C@H]1O[C@@H](n2c(Cl)nc3cc(Cl)c(Cl)cc32)[C@H](O)[C@@H]1O,1.3
3,O[C@@H]1[C@@H](CF)OC(n2c(Cl)nc3cc(Cl)c(Cl)cc32)[C@@H]1O (some centres not stated),0.22

# Tested on: HFF
# Assay: Visual cytotoxicity was scored on Human foreskin fibroblasts (HFF cells) at the time of plaque enumeration.
# Format: functional, cell-based
# Settings: not given
# In short: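 Stationary HFF cells from the plaque assays, not affected by virus, inspected microscopically for cytotoxicity at the time of plaque counting.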
row,Structure (SMILES),IC50 [µM]
1,CC(=O)OC1C(CCl)OC(n2c(Cl)nc3cc(Cl)c(Cl)cc32)C1OC(C)=O (configuration not stated),32
2,O[C@@H]1[C@@H](CF)OC(n2c(Cl)nc3cc(Cl)c(Cl)cc32)[C@@H]1O (some centres not stated),32
3,[N-]=[N+]=NC[C@H]1OC(n2c(Cl)nc3cc(Cl)c(Cl)cc32)[C@H](O)[C@@H]1O (some centres not stated),32
4,CCOC[C@H]1OC(n2c(Cl)nc3cc(Cl)c(Cl)cc32)[C@H](O)[C@@H]1O (some centres not stated),26

# Tested on: Human alphaherpesvirus 1
# Assay: In vitro antiviral activity against HSV-1 virus in BSC-1 (monkey kidney) cells.
# Format: functional, organism-based
# Settings: Human alphaherpesvirus 1, BSC-1
# In short: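 BSC-1 cells, 10 000/well in MEM(E) with 10% calf serum, incubated overnight at 37 °C. Drug added in quadruplicate together with HSV-1 KOS at 100 PFU/well and incubated 3 days. Read-out by ELISA with HRP-conjugated rabbit anti-HSV-1 and TMB substrate, absorbance at 450 and 570 nm. Percent absorbance reduction against virus-only wells regressed on log concentration for IC50.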
row,Structure (SMILES),IC50 [µM]
1,CC(=O)OC1C(CCl)OC(n2c(Cl)nc3cc(Cl)c(Cl)cc32)C1OC(C)=O (configuration not stated),> 100
2,OC[C@H]1O[C@@H](n2c(Cl)nc3cc(Cl)c(Cl)cc32)[C@H](O)[C@@H]1O,102
3,O[C@@H]1[C@@H](CF)OC(n2c(Cl)nc3cc(Cl)c(Cl)cc32)[C@@H]1O (some centres not stated),> 100
4,[N-]=[N+]=NC[C@H]1OC(n2c(Cl)nc3cc(Cl)c(Cl)cc32)[C@H](O)[C@@H]1O (some centres not stated),> 100
5,CCOC[C@H]1OC(n2c(Cl)nc3cc(Cl)c(Cl)cc32)[C@H](O)[C@@H]1O (some centres not stated),> 100

# Tested on: KB
# Assay: In vitro inhibition of KB (human carcinoma) cell growth.
# Format: functional, cell-based
# Settings: not given
# In short: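 KB cells, 3000–5000/well, incubated overnight at 37 °C. Compound added in quadruplicate at six to eight concentrations for 48 h (about two population doublings). Cells fixed in 95% ethanol, stained with 0.1% crystal violet, dye eluted with acidified ethanol and read at 570 nm. IC50 from regression against log concentration.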
row,Structure (SMILES),IC50 [µM]
1,CC(=O)OC1C(CCl)OC(n2c(Cl)nc3cc(Cl)c(Cl)cc32)C1OC(C)=O (configuration not stated),90
2,O[C@@H]1[C@@H](CF)OC(n2c(Cl)nc3cc(Cl)c(Cl)cc32)[C@@H]1O (some centres not stated),> 100
3,[N-]=[N+]=NC[C@H]1OC(n2c(Cl)nc3cc(Cl)c(Cl)cc32)[C@H](O)[C@@H]1O (some centres not stated),70
4,CCOC[C@H]1OC(n2c(Cl)nc3cc(Cl)c(Cl)cc32)[C@H](O)[C@@H]1O (some centres not stated),80

# Tested on: L1210
# Assay: Effect of initial screen concentration of 100 uM on the growth of L1210 Murine Leukemia cells
# Format: functional, Mus musculus
# Settings: not given
# In short: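 L1210 mouse leukemia cells in RPMI 1640 with 10% heat-inactivated horse serum, 2000 cells/well. Compound added the next day and incubated 3 days. Growth read by MTS tetrazolium reduction optical density as percent of control. Screen at 100 µM, or the solubility limit; value is the mean of two or three experiments.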
row,Structure (SMILES),Control [%]
1,OC[C@H]1O[C@@H](n2c(Cl)nc3cc(Cl)c(Cl)cc32)[C@H](O)[C@@H]1O,76
2,O[C@@H]1[C@@H](CF)OC(n2c(Cl)nc3cc(Cl)c(Cl)cc32)[C@@H]1O (some centres not stated),81
3,[N-]=[N+]=NC[C@H]1OC(n2c(Cl)nc3cc(Cl)c(Cl)cc32)[C@H](O)[C@@H]1O (some centres not stated),29
4,CCOC[C@H]1OC(n2c(Cl)nc3cc(Cl)c(Cl)cc32)[C@H](O)[C@@H]1O (some centres not stated),9

# Tested on: L1210
# Assay: concentration required to decrease the cell density in the treated cultures to one-half of the control was measured on L1210 murine Leukemia cells (in vitro)
# Format: functional, cell-based
# Settings: Mus musculus
# In short: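 L1210 cells, 2000/well, given compound the day after plating and incubated 3 days; cell density read by MTS reduction. Concentration–response in two independent experiments. IC50 is the concentration that halves cell density relative to control, averaged over the two experiments.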
row,Structure (SMILES),IC50 [µM]
1,OC[C@H]1O[C@@H](n2c(Cl)nc3cc(Cl)c(Cl)cc32)[C@H](O)[C@@H]1O,> 100
2,O[C@@H]1[C@@H](CF)OC(n2c(Cl)nc3cc(Cl)c(Cl)cc32)[C@@H]1O (some centres not stated),> 100
3,[N-]=[N+]=NC[C@H]1OC(n2c(Cl)nc3cc(Cl)c(Cl)cc32)[C@H](O)[C@@H]1O (some centres not stated),80
4,CCOC[C@H]1OC(n2c(Cl)nc3cc(Cl)c(Cl)cc32)[C@H](O)[C@@H]1O (some centres not stated),59

# Tested on: L1210
# Assay: concentration required to decrease the cell density in the treated cultures to one-half of the control was measured on L1210 murine Leukemia cells (in vitro); c=No significant growth inhibition observed atthe initial screen concentration
# Format: functional, cell-based, Mus musculus
# Settings: not given
row,Structure (SMILES),IC50
1,CC(=O)OC1C(CCl)OC(n2c(Cl)nc3cc(Cl)c(Cl)cc32)C1OC(C)=O (configuration not stated),No significant growth

# Tested on: L1210
# Assay: Effect of initial screen concentration of 10 uM on the growth of L1210 Murine Leukemia cells
# Settings: not given
row,Structure (SMILES),Control [%]
1,CC(=O)OC1C(CCl)OC(n2c(Cl)nc3cc(Cl)c(Cl)cc32)C1OC(C)=O (configuration not stated),96
